Experimental data taken from ChEMBL document CHEMBL1126896, “Preparation and anti-HIV activity of O-acylated heparin and dermatan sulfate derivatives with low anticoagulant effect” (J Med Chem, 1993).

Tests used:
HuT78 [1] = test: Giant-cell formation between persistently HIV-1 infected HUT-78 cells and uninfected MOLT-4 cells; format: functional, cell-based
Outline: (§1)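 MOLT-4 cells were co-cultured with an equal number of HUT-78 cells persistently infected with HIV-1 IIIB or HIV-2 ROD, with varying compound concentrations. Syncytia were counted by flow cytofluorography after 24 h. EC50 is the concentration giving 50% protection against giant-cell formation.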

HuT78 [2] = test: Giant-cell formation between persistently HIV-2 infected HUT-78 cells and uninfected MOLT-4 cells; format: functional, cell-based; outline: as §1
[3] = In vitro anticoagulant activity determined by clotting test of activated partial thromboplastin time (APTT) on a pool of human plasma; format: functional
Outline: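 Activated partial thromboplastin time clotting test on pooled human plasma, run on an automatic coagulometer. Activities were calculated according to the European Pharmacopoeia.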

MT4 [4] = test: Effective concentration to achieve 50% protection of MT-4 cells against the cytopathic effect of HIV-1; format: functional, cell-based
MT4 [5] = test: Effective concentration to achieve 50% protection of MT-4 cells against the cytopathic effect of HIV-2; format: functional, cell-based
MT4 [6] = test: Selectivity index for CC50 (cytotoxic concentration based on the reduction of the viability of mock-infected MT-4 cells) to that of EC50 against HIV-1; format: functional
Outline: (§2)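 MT-4 cells at 3 × 10^5 cells/mL were infected with HIV-1 IIIB or HIV-2 ROD at 100 CCID50/mL, or mock-infected, alongside serial compound dilutions. Viability was read by MTT after 5 days at 37 °C. CC50 comes from mock-infected cells and EC50 from protection against cytopathicity. Index = CC50/EC50.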

MT4 [7] = test: Selectivity index for CC50 (cytotoxic concentration based on reduction of viability of mock-infected MT-4 cells) to that of EC50 against HIV-2; format: functional; outline: as §2
[8] = Homo sapiens, HuT78, read-out: EC50
[9] = Homo sapiens, MT4, read-out: EC50

Row | Structure (SMILES) | EC50 (HuT78 [1]; [8]) | EC50 (HuT78 [2]; [8]) | APTT [3] | EC50 (MT4 [4]; [9]) | EC50 (MT4 [5]; [9]) | Selectivity index (MT4 [6]) | Selectivity index (MT4 [7]) | EC50 (HuT78 [1]; hut78) | EC50 (MT4 [4]; mt4) | EC50 (MT4 [5]; mt4) | EC50 (HuT78 [2]; hut78)
1 | CCCCOC(=O)/C=C(\CO)OC1OC(COS(=O)(=O)[O-])C(OC2OC(C(=O)OCCCC)C(OC3OC(COS(=O)(=O)[O-])C(OC4OC(C(=O)OCCCC)C(OC5OC(COS(=O)(=O)[O-])C(O)C(O)C5NC(C)=O)C(O)C4OS(=O)(=O)[O-])C(O)C3NC(C)=O)C(O)C2OS(=O)(=O)[O-])C(O)C1NC(C)=O.[Na+].[Na+].[Na+].[Na+].[Na+] (centres undefined) | 100 µg/mL | 20 µg/mL | 1.2 IU mg-1 | 6.5 µg/mL | 2.5 µg/mL | >77 | >200 | – | – | – | –
2 | CC(=O)NC1C(OC2C(C(=O)[O-])OC(OC3C(COS(=O)(=O)[O-])OC(OC4C(C(=O)[O-])OC(OC5C(COS(=O)(=O)[O-])OC(O/C(=C/C(=O)[O-])CO)C(NC(C)=O)C5O)C(OS(=O)(=O)[O-])C4O)C(NC(C)=O)C3O)C(OS(=O)(=O)[O-])C2O)OC(COS(=O)(=O)[O-])C(O)C1O.[Na+].[Na+].[Na+].[Na+].[Na+].[Na+].[Na+].[Na+] (centres undefined) | 500 µg/mL | 60 µg/mL | 2.4 IU mg-1 | 4.1 µg/mL | 2.7 µg/mL | >122 | >185 | – | – | – | –
3 | CCCC(=O)OC/C(=C\C(=O)[O-])OC1OC(COS(=O)(=O)[O-])C(OC2OC(C(=O)[O-])C(OC3OC(COS(=O)(=O)[O-])C(OC4OC(C(=O)[O-])C(OC5OC(COS(=O)(=O)[O-])C(O)C(OC(=O)CCC)C5NC(C)=O)C(OC(=O)CCC)C4OS(=O)(=O)[O-])C(OC(=O)CCC)C3NC(C)=O)C(OC(=O)CCC)C2OS(=O)(=O)[O-])C(OC(=O)CCC)C1NC(C)=O.[Na+].[Na+].[Na+].[Na+].[Na+].[Na+].[Na+].[Na+] (centres undefined) | 15 µg/mL | 20 µg/mL | 6 IU mg-1 | 0.5 µg/mL | 1.2 µg/mL | >1000 | >417 | – | – | – | –
4 | C/C=C\COC(=O)/C=C(\CO)OC1OC(COS(=O)(=O)[O-])C(OC2OC(C(=O)OC/C=C/C)C(OC3OC(COS(=O)(=O)[O-])C(OC4OC(C(=O)OC/C=C/C)C(OC5OC(COS(=O)(=O)[O-])C(O)C(O)C5NS(=O)(=O)[O-])C(O)C4OS(=O)(=O)[O-])C(O)C3NS(=O)(=O)[O-])C(O)C2OS(=O)(=O)[O-])C(O)C1NS(=O)(=O)[O-].[Na+].[Na+].[Na+].[Na+].[Na+].[Na+].[Na+].[Na+] (centres undefined) | 10 µg/mL | 1 µg/mL | 3 IU mg-1 | 0.1 µg/mL | 1.3 µg/mL | >5000 | >384 | – | – | – | –
5 | C=CCOC(=O)/C=C(\CO)OC1OC(COS(=O)(=O)[O-])C(OC2OC(C(=O)OCC=C)C(OC3OC(COS(=O)(=O)[O-])C(OC4OC(C(=O)OCC=C)C(OC5OC(COS(=O)(=O)[O-])C(O)C(O)C5NS(=O)(=O)[O-])C(O)C4OS(=O)(=O)[O-])C(O)C3NS(=O)(=O)[O-])C(O)C2OS(=O)(=O)[O-])C(O)C1NS(=O)(=O)[O-].[Na+].[Na+].[Na+].[Na+].[Na+].[Na+].[Na+].[Na+] (centres undefined) | 100 µg/mL | 3 µg/mL | 2 IU mg-1 | 0.2 µg/mL | 1 µg/mL | >2500 | >500 | – | – | – | –
6 | C=CCCOC(=O)/C=C(\CO)OC1OC(COS(=O)(=O)[O-])C(OC2OC(C(=O)OCCC=C)C(OC3OC(COS(=O)(=O)[O-])C(OC4OC(C(=O)OCCC=C)C(OC5OC(COS(=O)(=O)[O-])C(O)C(O)C5NS(=O)(=O)[O-])C(O)C4OS(=O)(=O)[O-])C(O)C3NS(=O)(=O)[O-])C(O)C2OS(=O)(=O)[O-])C(O)C1NS(=O)(=O)[O-].[Na+].[Na+].[Na+].[Na+].[Na+].[Na+].[Na+].[Na+] (centres undefined) | 90 µg/mL | 2 µg/mL | 3 IU mg-1 | 0.6 µg/mL | 2.4 µg/mL | >833 | >208 | – | – | – | –
7 | O=C(/C=C(\CO)OC1OC(COS(=O)(=O)[O-])C(OC2OC(C(=O)OCc3ccccc3)C(OC3OC(COS(=O)(=O)[O-])C(OC4OC(C(=O)OCc5ccccc5)C(OC5OC(COS(=O)(=O)[O-])C(O)C(O)C5NS(=O)(=O)[O-])C(O)C4OS(=O)(=O)[O-])C(O)C3NS(=O)(=O)[O-])C(O)C2OS(=O)(=O)[O-])C(O)C1NS(=O)(=O)[O-])OCc1ccccc1.[Na+].[Na+].[Na+].[Na+].[Na+].[Na+].[Na+].[Na+] (centres undefined) | 1 µg/mL | 2 µg/mL | 4 IU mg-1 | 0.33 µg/mL | 0.4 µg/mL | >1515 | >1250 | – | – | – | –
8 | CCCCOC(=O)/C=C(\COC(=O)CCC)OC1OC(COS(=O)(=O)[O-])C(OC2OC(C(=O)OCCCC)C(OC3OC(COS(=O)(=O)[O-])C(OC4OC(C(=O)OCCCC)C(OC5OC(COS(=O)(=O)[O-])C(O)C(OC(=O)CCC)C5NS(=O)(=O)[O-])C(OC(=O)CCC)C4OS(=O)(=O)[O-])C(OC(=O)CCC)C3NS(=O)(=O)[O-])C(OC(=O)CCC)C2OS(=O)(=O)[O-])C(OC(=O)CCC)C1NS(=O)(=O)[O-].[Na+].[Na+].[Na+].[Na+].[Na+].[Na+].[Na+].[Na+] (centres undefined) | 4 µg/mL | 4 µg/mL | 5 IU mg-1 | 0.28 µg/mL | 0.27 µg/mL | >1785 | >1850 | – | – | – | –
9 | COc1ccc(COC(=O)/C=C(\CO)OC2OC(COS(=O)(=O)[O-])C(OC3OC(C(=O)OCc4ccc(OC)cc4)C(OC4OC(COS(=O)(=O)[O-])C(OC5OC(C(=O)OCc6ccc(OC)cc6)C(OC6OC(COS(=O)(=O)[O-])C(O)C(O)C6NS(=O)(=O)[O-])C(O)C5OS(=O)(=O)[O-])C(O)C4NS(=O)(=O)[O-])C(O)C3OS(=O)(=O)[O-])C(O)C2NS(=O)(=O)[O-])cc1.[Na+].[Na+].[Na+].[Na+].[Na+].[Na+].[Na+].[Na+] (centres undefined) | > 100 µg/mL | > 100 µg/mL | 4 IU mg-1 | 0.1 µg/mL | 4.3 µg/mL | >5000 | >119 | – | – | – | –
10 | O=C([O-])/C=C(\CO)OC1OC(COS(=O)(=O)[O-])C(OC2OC(C(=O)[O-])C(OC3OC(COS(=O)(=O)[O-])C(OC4OC(C(=O)[O-])C(OC5OC(COS(=O)(=O)[O-])C(O)C(O)C5NS(=O)(=O)[O-])C(O)C4OS(=O)(=O)[O-])C(O)C3NS(=O)(=O)[O-])C(O)C2OS(=O)(=O)[O-])C(O)C1NS(=O)(=O)[O-].[Na+].[Na+].[Na+].[Na+].[Na+].[Na+].[Na+].[Na+].[Na+].[Na+].[Na+] (stereo in doubt; 3a) | – | > 200 µg/mL | 5 IU mg-1 | – | – | >961 | 318 | > 200 µg/mL | 0.52 µg/mL | 77 µg/mL | –
11 | CCCCCC(=O)OC/C(=C\C(=O)[O-])OC1OC(COS(=O)(=O)[O-])C(OC2OC(C(=O)[O-])C(OC3OC(COS(=O)(=O)[O-])C(OC4OC(C(=O)[O-])C(OC5OC(CS(=O)(=O)[O-])C(O)C(OC(=O)CCCCC)C5NS(=O)(=O)[O-])C(OC(=O)CCCCC)C4OS(=O)(=O)[O-])C(OC(=O)CCCCC)C3NS(=O)(=O)[O-])C(OC(=O)CCCCC)C2OS(=O)(=O)[O-])C(OC(=O)CCCCC)C1NS(=O)(=O)[O-].[Na+].[Na+].[Na+].[Na+].[Na+].[Na+].[Na+].[Na+].[Na+].[Na+].[Na+] (stereo in doubt; 3f) | – | – | 4 IU mg-1 | – | – | >2500 | >500 | 7 µg/mL | 0.2 µg/mL | 1 µg/mL | 100 µg/mL
12 | CCCCCC(=O)OC/C(=C\C(=O)[O-])OC1OC(COS(=O)(=O)[O-])C(OC2OC(C(=O)[O-])C(OC3OC(COS(=O)(=O)[O-])C(OC4OC(C(=O)[O-])C(OC5OC(CS(=O)(=O)[O-])C(O)C(OC(=O)CCCCC)C5NS(=O)(=O)[O-])C(OC(=O)CCCCC)C4OS(=O)(=O)[O-])C(OC(=O)CCCCC)C3NS(=O)(=O)[O-])C(OC(=O)CCCCC)C2OS(=O)(=O)[O-])C(OC(=O)CCCCC)C1NS(=O)(=O)[O-].[Na+].[Na+].[Na+].[Na+].[Na+].[Na+].[Na+].[Na+].[Na+].[Na+].[Na+] (stereo in doubt; 3h) | – | – | 6 IU mg-1 | – | – | >5000 | >1250 | 3 µg/mL | 0.1 µg/mL | 0.4 µg/mL | 50 µg/mL
